High-throughput results: PubChem, Broad Institute
Only some compounds are listed: those with a hit (about 1% of all), similar ones and a draw of the others.
RAD52 inh: RAD52 DNA annealing inhibitors, primary screen, biochemical, FRET, single point, set 2 | recombinant RAD52 DNA annealing, FRET fluorescence | inhibition, % at 18.7 µM | actives 0.46% (n = 360,000) | AID 651710, 2012;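 active = every replicate showing at least 50% inhibition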
ERp5 block: inhibitors of ERp5-driven insulin aggregation, primary screen, biochemical, turbidity, absorbance 650 nm, single point; AID 651711, 2012; 90 min; actives 0.05% (n = 350,000); inhibition, % at 9.99 µM; Protein disulfide-isomerase A6 (Homo sapiens), Q15084;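 active = mean replicate inhibition above about 25%, with every replicate also reaching it, limit read from the data, passing the limit was not always enough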
PDI inh: inhibitors of human PDI, primary screen, biochemical, turbidity, single point, plate reader. inhibition, % at 10 µM. AID 588391, 2011. actives 0.052% (n = 350,000). PDI insulin aggregation turbidity, A650, 90 min;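 active = mean inhibition across replicates of 30% or more, whatever share of single replicates reach that level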
Target sequence (P07237 whole entry, looked up): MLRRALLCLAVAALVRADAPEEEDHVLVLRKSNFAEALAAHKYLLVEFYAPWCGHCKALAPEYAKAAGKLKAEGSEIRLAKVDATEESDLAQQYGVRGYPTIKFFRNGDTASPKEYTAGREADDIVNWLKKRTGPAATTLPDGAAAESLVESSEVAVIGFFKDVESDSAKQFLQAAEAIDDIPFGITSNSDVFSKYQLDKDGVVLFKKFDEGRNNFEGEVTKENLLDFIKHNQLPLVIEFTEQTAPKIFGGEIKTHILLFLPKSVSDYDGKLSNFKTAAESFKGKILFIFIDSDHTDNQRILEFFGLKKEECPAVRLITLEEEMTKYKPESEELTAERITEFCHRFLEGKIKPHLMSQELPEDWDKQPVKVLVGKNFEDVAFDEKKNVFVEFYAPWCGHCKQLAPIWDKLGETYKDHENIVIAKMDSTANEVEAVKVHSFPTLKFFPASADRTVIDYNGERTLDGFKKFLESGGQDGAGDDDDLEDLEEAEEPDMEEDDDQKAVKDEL
CAL PDZ FP-1: untagged CAL PDZ binding inhibitors, primary screen, biochemical, fluorescence polarization, HTS; Golgi-associated PDZ and coiled-coil motif-containing protein (Homo sapiens), Q9HD26; purified CAL PDZ, TMR-peptide fluorescence polarization, 1 h; inhibition, % at 24.9 µM; actives 0.92% (n = 300,000); AID 602252, 2012;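 active = mean inhibition of at least 30% with at least half of replicates also reaching 30%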
RAD54 inh: inhibitors of human RAD54 branch migration, primary screen, biochemical, fluorescence, single point. actives 0.14% (n = 360,000). RAD54 Holliday junction branch migration, FAM/BHQ fluorescence. inhibition, % at 10.4 µM;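 active = mean normalized replicate activity at least 40 and at least half of replicates scoring 40 or more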;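 also: inhibitors cause a drop in the FAM fluorescence signal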
CAL PDZ FP-2: CAL PDZ peptide-binding inhibitors, primary screen, biochemical, fluorescence polarization, Cer-tagged CAL PDZ, HTS; purified CAL PDZ, TMR-peptide fluorescence polarization, 1 h; inhibition, % at 20 µM; Golgi-associated PDZ and coiled-coil motif-containing protein (Homo sapiens), Q9HD26; actives 0.02% (n = 330,000);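 active = highest replicate inhibition of at least 40%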
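Control set: unlabelled peptide and DMSO controls / Material: purified CerCALP PDZ construct / Timing: 1 h incubation at room temperature before polarization reading / Doses: 20 µM, one dose / Detection: fluorescence polarization (mP)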
Of the large screens only hits and unclear results are named; the others gave an inactive call.

O=C(Nc1cccnc1)c1cc(-c2ccccc2)on1	CAL PDZ FP-1 122.3 (no result: RAD52 inh, ERp5 block, CAL PDZ FP-2)
O=c1c2ccccc2c2ccccc2c(=O)n1-c1ccccc1	none (no result: RAD54 inh)
O=C(NCCN1CCOCC1)c1cc2ccccc2o1	none (no result: RAD52 inh, ERp5 block)
C[C@@H]1CCCCO[C@@H](CN(C)Cc2ccc(C(=O)O)cc2)[C@H](C)CN([C@H](C)CO)C(=O)c2cc(NC(=O)c3ccncc3)ccc2O1	RAD52 inh 104 (no result: PDI inh, CAL PDZ FP-1, CAL PDZ FP-2)
NCCCC[C@@H]1NC(=O)c2cc([N+](=O)[O-])cc(F)c2NCCCC[C@@H](C(N)=O)NC(=O)CNC1=O	none
C[C@@H]1CN([C@@H](C)CO)C(=O)Cc2cc(NC(=O)Cn3cnnn3)ccc2O[C@H]1CN(C)S(=O)(=O)c1ccc(F)cc1	none (no result: PDI inh, CAL PDZ FP-1, CAL PDZ FP-2)
COc1ccc(CCNC/C=C/c2ccccc2)cc1	CAL PDZ FP-1 51
O=C(c1cccnc1)N1C[C@H]2[C@@H](c3ccccc31)[C@H](CO)N2C(=O)Nc1ccc(F)cc1	none (no result: PDI inh, CAL PDZ FP-1, CAL PDZ FP-2)
COc1cccc(-c2cc(NC=O)c3ncc(-c4cccc(C(=O)N(C)C)c4)n3c2)c1	none (no result: CAL PDZ FP-1, CAL PDZ FP-2)
COC(=O)[C@H]1[C@H](CO)[C@H]2Cn3c(ccc(-c4cccc(F)c4)c3=O)[C@H]2N1Cc1ccccn1	none (no result: PDI inh, CAL PDZ FP-1, CAL PDZ FP-2)
COc1ccccc1CN1[C@@H]2CN(C(=O)C3CCCCC3)c3ccccc3[C@@H]2[C@@H]1CO	none (no result: PDI inh, CAL PDZ FP-1, CAL PDZ FP-2)
CCOc1ccc(Nc2cc(C)c3ccccc3n2)cc1	none
CCc1ccccc1NC(=O)CC1SCCNC1=O (centres undefined)	CAL PDZ FP-1 32.0 (no result: RAD54 inh)
O=C(NC1CCCC1)[C@@H]1N[C@@H]2c3ccc(-c4cccc(F)c4)c(=O)n3C[C@@H]2[C@H]1CO	none (no result: PDI inh, CAL PDZ FP-1, RAD54 inh, CAL PDZ FP-2)
COc1ccc(C(CCN(Cc2ccc(OC)c(OC)c2)C(C)=O)c2ccccc2)cc1 (centres undefined)	none (no result: RAD54 inh)
CN(C)C(=O)C[C@H]1CC[C@H]2[C@H](COc3ccc(NC(=O)C4CCOCC4)cc3C(=O)N2C)O1	none (no result: PDI inh, CAL PDZ FP-1, CAL PDZ FP-2)
COc1cc(OC)cc(C(=O)NNC(=S)NC(=O)c2cccnc2)c1	CAL PDZ FP-1 60.8
COCC(=O)N(C)C[C@H]1Oc2ncc(-c3ccc(C#N)cc3)cc2C(=O)N([C@@H](C)CO)C[C@@H]1C	none (no result: PDI inh, CAL PDZ FP-1, CAL PDZ FP-2)
CC(C)(CNC(=O)c1cc2ccccc2o1)N1CCOCC1	CAL PDZ FP-1 67.2 (no result: RAD52 inh, ERp5 block)
O=C1C=C(c2ccccc2)OC2(CCCC2)O1	none (no result: RAD52 inh, ERp5 block)
O=C(Nc1c(F)cc(F)cc1Br)c1cc(-c2ccccc2)on1	CAL PDZ FP-1 80.4
Cc1ccsc1C(=O)NNC(=O)c1cccc(S(=O)(=O)N2CCCC2)c1	CAL PDZ FP-1 83.3
CCOC(=O)CC(=O)CSc1nc(C)cc(C)c1C#N	CAL PDZ FP-1 39 (no result: RAD52 inh, ERp5 block)
COc1cccc(-c2cnc3c(c2)C(=O)N([C@@H](C)CO)C[C@@H](C)[C@@H](CN(C)Cc2ccc(F)cc2)O3)c1	none (no result: PDI inh, CAL PDZ FP-1, CAL PDZ FP-2)
O=C(c1ccc(Cl)cc1)N1CCC(N2CCC(C(=O)N3CCOCC3)CC2)CC1	none
C[C@@H]1CCCCO[C@H](CN(C)Cc2ccc(C(=O)O)cc2)[C@H](C)CN([C@H](C)CO)C(=O)c2cc(NC(=O)c3ccncc3)ccc2O1	RAD52 inh 103 (no result: PDI inh, CAL PDZ FP-1, CAL PDZ FP-2)
Cc1ccc(N2CCN(S(=O)(=O)c3ccc(-n4cnnn4)cc3)CC2)c(C)c1	CAL PDZ FP-1 79
O=C1CC(c2ccc3c(c2)OCCO3)Oc2ccccc21 (centres undefined)	none
Cc1ccc(C(=O)N2CCC(N3CCC(C(=O)N4CCOCC4)CC3)CC2)cc1C	CAL PDZ FP-1 74
COCC(=O)N1C[C@H](C)[C@@H](OC)CN(C)C(=O)c2ccc(NC(=O)NC(C)C)cc2OC[C@@H]1C	none (no result: PDI inh, CAL PDZ FP-1, RAD54 inh, CAL PDZ FP-2)
CCN(C(=O)CN1C(=O)/C(=C/c2ccccc2)SC1=S)C1CCS(=O)(=O)C1 (centres undefined)	CAL PDZ FP-1 71.9
COc1ccc(S(=O)(=O)Nc2ccc3c(c2)CC(=O)N([C@@H](C)CO)C[C@H](C)[C@@H](CN(C)S(=O)(=O)c2cn(C)cn2)O3)cc1	none (no result: PDI inh, CAL PDZ FP-1, CAL PDZ FP-2)
CNc1ncnc2sc(-c3ccccc3)cc12	none
CN(c1ccc(Cl)cc1)S(=O)(=O)c1nnc(NC(=O)c2ccco2)s1	none
C[C@@H]1CN([C@@H](C)CO)C(=O)c2cc(-c3ccccc3)cnc2O[C@@H]1CN(C)Cc1ccccn1	none (no result: PDI inh, CAL PDZ FP-1, CAL PDZ FP-2)
Cc1cccc(-c2ncc(CN3CCCC(CO)(Cc4cccc(Cl)c4)C3)cn2)c1 (centres undefined)	CAL PDZ FP-1 57 (no result: RAD54 inh)
CCCN1CCN(CCCNC(=O)c2cc3c(=O)oc4ccc(C)cc4c3s2)CC1	none (no result: CAL PDZ FP-1)
C[C@@H]1CCCCO[C@H](CN(C)Cc2ccc(C(=O)O)cc2)[C@@H](C)CN([C@H](C)CO)C(=O)c2cc(NC(=O)c3ccncc3)ccc2O1	none (no result: PDI inh, CAL PDZ FP-1, CAL PDZ FP-2)
Cc1cc(C(=O)N2CCCC(CCC(=O)N3CCN(c4ccccn4)CC3)C2)c(C)o1 (centres undefined)	CAL PDZ FP-1 45.2
CC[C@H](C)[C@@H]1NC(=O)c2cc([N+](=O)[O-])cc(F)c2NCCCC[C@@H](C(N)=O)NC(=O)[C@H](CCCCN)NC1=O	RAD52 inh 65
COc1ccc(C(C[N+](=O)[O-])c2c(-c3ccccc3)cc3ccccn23)cc1 (centres undefined)	CAL PDZ FP-1 84.7 (no result: RAD52 inh, ERp5 block)
NC(=S)NNC(=O)c1ccccc1Cl	CAL PDZ FP-1 34.5 (no result: RAD54 inh)
C[C@@H]1CN([C@@H](C)CO)C(=O)c2cc(NC(=O)c3ccncc3)ccc2O[C@@H](C)CCCCO[C@@H]1CN(C)Cc1ccc(C(=O)O)cc1	RAD52 inh 59 (no result: PDI inh, CAL PDZ FP-1, CAL PDZ FP-2)
C[C@@H]1CN([C@@H](C)CO)S(=O)(=O)c2ccc(-c3ccc(C#N)cc3)cc2O[C@@H]1CN(C)C(=O)CN(C)C	none (no result: PDI inh, CAL PDZ FP-1, CAL PDZ FP-2)
Cc1cc(C)nc(CCNC(=O)CC2C(=O)NCCN2Cc2ccc(F)cc2Cl)n1 (centres undefined)	CAL PDZ FP-1 60
O=C(C[N+]1(CC#Cc2ccccc2)CCOCC1)c1ccccc1	CAL PDZ FP-1 49 (no result: RAD54 inh)
O=C(O)C1CC=CCC1C(=O)NC12CC3CC(CC(C3)C1)C2 (centres undefined)	CAL PDZ FP-1 67.5 (no result: RAD52 inh, ERp5 block)
